Data on 1 molecule can be found in ChEMBL document CHEMBL4342521 (J Med Chem, 2020).

For data set [1], the system named is MV4-11. The experiment in a line: Inhibition of p53 degradation in human MV4-11 cells harboring wild type p53/FLT3-ITD mutant at 100 nM after 12 hrs in presence of MDM2 inhibitor RG7388 by Western blot analysis relative to control. The following applies: MV4-11, 12 h. In kind it is functional. The method in brief: (§1)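 Cells (1,500,000 per well) grown 12 h, then drug-treated as specified. Lysed in RIPA buffer, sonicated, centrifuged, protein normalized by BCA. Run on 4–12% Bis-Tris gels in MES, transferred, probed overnight at 4 °C with primary antibodies at 1/1000. Actin served as reference for LC3-II quantitation.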
Background: In western blotting, separated proteins are transferred to a membrane and probed.

In data set [2] the test system is MV4-11. Description: Inhibition of MDM2 degradation in human MV4-11 cells harboring wild type p53/FLT3-ITD mutant at 100 nM after 12 hrs in presence of MDM2 inhibitor RG7388 by Western blot analysis relative to control. In kind it is functional. The following applies: MV4-11, 12 h. The method in brief: as §1
Data set [3] can be described thus: AUC (0 to infinity) in CD1 mouse at 5 mg/kg, iv after 24 hrs by LC-MS/MS analysis. Set-up: dose 5 mg/kg, route intravenous, time infinity. In kind it is ADME, organism-based. Particulars: in vivo. The method in brief:
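Male CD-1 mice, fasted overnight, 3 per route; compound in PBS with 5% DMSO, iv bolus 5 mg/kg or oral gavage 20 mg/kg. Blood sampled at 5, 15, 30 min and 1–24 h. Plasma protein-precipitated with acetonitrile plus internal standard, quantified by LC-MS/MS (MRM). AUC by linear trapezoidal method; parameters by non-compartmental analysis.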

As a reminder, the inhibition is the relative decrease from the control value, in per cent. Usually AUC stands for concentration integrated over time. Read a low AUC as less exposure. On to `CCCNNC(=O)/C=C/c1ccc(CNCCc2c(C)[nH]c3ccccc23)cc1.O=C(O)C(F)(F)F`, for which the inhibition at 0.1 µM in the data set on MV4-11 [1] and in the data set on MV4-11 [2] was 100% in each case. The molecule also gave an AUC in data set [3] of 334 ng·h/mL.
